The array DNA melting data of Ke et al. (doi:10.1101/2024.01.08.574731)

Columns and labels:
[1] = melting temperature; fluorescence melt of hairpins on a sequencing array, two-state fit, raised by 9.35 °C to match UV melts; conditions: sodium 0.088 M
Method in brief: (§1)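 Bootstrapped two-state fits yielded melting temperature and folding enthalpy for library hairpins. Cy3 fluorescence, with annealed Cy3 and quencher oligos, was imaged on a sequenced MiSeq flow cell in 50 mM Na-HEPES pH 8.0, 25 mM NaCl in 2.5 °C steps up to 60 °C, and normalised to pre-quench Cy3 and to control constructs. Four replicates were combined by inverse variance, and fitted temperatures were raised by 9.35 °C to match UV melts.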

[2] = folding enthalpy; higher = less favourable; fluorescence melt of hairpins on a sequencing array, two-state fit; conditions: sodium 0.088 M
Method in brief: as §1

Sequence	Tm [1]	folding enthalpy [2]
GATCGCGAAAGCGACATC ((((((....)))..)))	32.1 °C	-8.3 kcal/mol
GATCGCGAAAGCGGGATC ((((((....)))..)))	45.5 °C	-14.1 kcal/mol
GATCGCGAAAGCGGTATC ((((((....)))..)))	39 °C	-10.9 kcal/mol
GATCGCGAAAGCGTATC ((((((....))).)))	51.8 °C	-15.5 kcal/mol
GATCGCGAAAGCGTTATC ((((((....)))..)))	28.1 °C	-15 kcal/mol
GATCGCGCCTGCGATC ((((((....))))))	69.3 °C	-26.7 kcal/mol
GATCGCGCGGCGATC ((((((...))))))	68.5 °C	-34.6 kcal/mol
GATCGCGCGGGCGATC ((((((....))))))	67.2 °C	-32.9 kcal/mol
GATCGCGCGTGCGATC ((((((....))))))	67.9 °C	-26.4 kcal/mol
GATCGCGGAAACACGATC (((((.(....).)))))	48.6 °C	-30.7 kcal/mol
GATCGCGGAAACGTGGTC ((.(.((....)).).))	43.6 °C	-26.7 kcal/mol
GATCGCGGGGGCGATC ((((((....))))))	69.3 °C	-27.7 kcal/mol
GATCGCTAATGCGATC ((((((....))))))	67.1 °C	-31.4 kcal/mol
GATCGCTCGAGCGATC ((((((....))))))	67.6 °C	-42.1 kcal/mol
GATCGCTGCCGCGATC ((((((....))))))	67.3 °C	-32.8 kcal/mol
GATCGCTGGAGCGATC ((((((....))))))	68.5 °C	-37.8 kcal/mol
GATCGCTGTCGCGATC ((((((....))))))	68.4 °C	-30.2 kcal/mol
GATCGCTTGCGCGATC ((((((....))))))	67.1 °C	-30.3 kcal/mol
GATCGGAACCCCGATC ((((((....))))))	54.1 °C	-40 kcal/mol
GATCGGAAGACCGATC ((((((....))))))	52.8 °C	-29 kcal/mol
GATCGGAATTCCGATC ((((((....))))))	56.6 °C	-51 kcal/mol
GATCGGACACCGATC ((((((...))))))	57.1 °C	-33.4 kcal/mol
GATCGGACTGCCGATC ((((((....))))))	55.5 °C	-42 kcal/mol
GATCGGATTCCGATC ((((((...))))))	54.6 °C	-44.6 kcal/mol

Sequence	Tm [1]	folding enthalpy [2]
GATCGGATTTCCGATC ((((((....))))))	57.5 °C	-36.5 kcal/mol
GATCGGCATCCGATC ((((((...))))))	55.3 °C	-40.1 kcal/mol
GATCGGCCACCCGATC ((((((....))))))	54.9 °C	-39.9 kcal/mol
GATCGGCCCTCCGATC ((((((....))))))	56.7 °C	-39.9 kcal/mol
GATCGGCCTTCCGATC ((((((....))))))	56.1 °C	-41.3 kcal/mol
GATCGGCGCACCGATC ((((((....))))))	59.9 °C	-37.4 kcal/mol
GATCGGCGGACCGATC ((((((....))))))	57.2 °C	-38.8 kcal/mol
GATCGGCGGTCCGATC ((((((....))))))	55.5 °C	-43.3 kcal/mol
GATCGGCTACCGATC ((((((...))))))	56 °C	-33.9 kcal/mol
GATCGGCTCACCGATC ((((((....))))))	57.4 °C	-38.8 kcal/mol
GATCGGCTCCCCGATC ((((((....))))))	55.2 °C	-42.1 kcal/mol
GATCGGCTCGCCGATC ((((((....))))))	69.3 °C	-35.9 kcal/mol
GATCGGCTGACCGATC ((((((....))))))	56.2 °C	-40.4 kcal/mol
GATCGGCTGTCCGATC ((((((....))))))	56.3 °C	-39.6 kcal/mol
GATCGGCTTCCGATC ((((((...))))))	56.1 °C	-44.9 kcal/mol
GATCGGGACTCCGATC ((((((....))))))	61 °C	-39.7 kcal/mol
GATCGGGAGACCGATC ((((((....))))))	63.8 °C	-32.6 kcal/mol
GATCGGGAGGCCGATC ((((((....))))))	56.2 °C	-46.1 kcal/mol
GATCGGGAGTCCGATC ((((((....))))))	56.5 °C	-39.6 kcal/mol
GATCGGGCGCCGATC ((((((...))))))	55 °C	-46.3 kcal/mol
GATCGGGCGTCCGATC ((((((....))))))	58.2 °C	-37.2 kcal/mol
GATCGGGGAAACTCGATC (((((.(....).)))))	51.2 °C	-33.1 kcal/mol
GATCGGGGACCGATC ((((((...))))))	66.8 °C	-37.2 kcal/mol
GATCGGGGATCCGATC ((((((....))))))	62.8 °C	-40.7 kcal/mol

Sequence	Tm [1]	folding enthalpy [2]
GATCGGGGCCCGATC ((((((...))))))	60.5 °C	-41.2 kcal/mol
GATCGGGGGCCGATC ((((((...))))))	54.9 °C	-40.8 kcal/mol
GATCGGGGTCCGATC ((((((...))))))	58.6 °C	-32.1 kcal/mol
GATCGGGTACCCGATC ((((((....))))))	64.9 °C	-47.6 kcal/mol
GATCGGGTATCCGATC ((((((....))))))	65.4 °C	-37.6 kcal/mol
GATCGGGTGGCCGATC ((((((....))))))	57 °C	-40.4 kcal/mol
GATCGGGTGTCCGATC ((((((....))))))	58.3 °C	-37.7 kcal/mol
GATCGGGTTTCCGATC ((((((....))))))	60.7 °C	-39.9 kcal/mol
GATCGGTACACCGATC ((((((....))))))	62.2 °C	-40.4 kcal/mol
GATCGGTACCCCGATC ((((((....))))))	54.4 °C	-42.5 kcal/mol
GATCGGTACCCGATC ((((((...))))))	57.2 °C	-39.3 kcal/mol
GATCGGTATGCCGATC ((((((....))))))	62.1 °C	-41.9 kcal/mol
GATCGGTATTCCGATC ((((((....))))))	58.4 °C	-42 kcal/mol
GATCGGTCAGCCGATC ((((((....))))))	59.8 °C	-41.8 kcal/mol
GATCGGTCCCCCGATC ((((((....))))))	55.7 °C	-45 kcal/mol
GATCGGTCCGCCGATC ((((((....))))))	60.1 °C	-42.5 kcal/mol
GATCGGTCCTCCGATC ((((((....))))))	59.9 °C	-38 kcal/mol
GATCGGTCGGCCGATC ((((((....))))))	59.4 °C	-45.8 kcal/mol
GATCGGTCTCCGATC ((((((...))))))	57.4 °C	-43.1 kcal/mol
GATCGGTCTGCCGATC ((((((....))))))	62.1 °C	-41.8 kcal/mol
GATCGGTGGACCGATC ((((((....))))))	57.2 °C	-31.7 kcal/mol
GATCGGTTAACCGATC ((((((....))))))	58.8 °C	-47.3 kcal/mol
GATCGGTTATCCGATC ((((((....))))))	58.9 °C	-36.8 kcal/mol
GATCGGTTGTCCGATC ((((((....))))))	57.1 °C	-33.8 kcal/mol

Sequence	Tm [1]	folding enthalpy [2]
GATCGTAAAAACGATC ((((((....))))))	50.3 °C	-31.8 kcal/mol
GATCGTAATCACGATC ((((((....))))))	53.2 °C	-45.7 kcal/mol
GATCGTAATTACGATC ((((((....))))))	56.3 °C	-36 kcal/mol
GATCGTACACACGATC ((((((....))))))	54.4 °C	-40.7 kcal/mol
GATCGTACGGACGATC ((((((....))))))	54.4 °C	-45.6 kcal/mol
GATCGTACTACGATC ((((((...))))))	56.5 °C	-36.3 kcal/mol
GATCGTACTGACGATC ((((((....))))))	55.2 °C	-36.2 kcal/mol
GATCGTAGCCACGATC ((((((....))))))	56.2 °C	-39.3 kcal/mol
GATCGTATAACGATC ((((((...))))))	55.7 °C	-47.3 kcal/mol
GATCGTATCAACGATC ((((((....))))))	55 °C	-35.5 kcal/mol
GATCGTATCACGATC ((((((...))))))	58.4 °C	-37.6 kcal/mol
GATCGTATCTACGATC ((((((....))))))	57.6 °C	-37.9 kcal/mol
GATCGTATGAACGATC ((((((....))))))	53.6 °C	-31 kcal/mol
GATCGTCAAAACGATC ((((((....))))))	55.1 °C	-40 kcal/mol
GATCGTCACACGATC ((((((...))))))	57 °C	-37.8 kcal/mol
GATCGTCATACGATC ((((((...))))))	57.5 °C	-33.8 kcal/mol
GATCGTCCCAACGATC ((((((....))))))	55.6 °C	-40.2 kcal/mol
GATCGTCCCCACGATC ((((((....))))))	53.9 °C	-41.8 kcal/mol
GATCGTCCGCACGATC ((((((....))))))	54.4 °C	-39.6 kcal/mol
GATCGTCCGTACGATC ((((((....))))))	54.9 °C	-47.3 kcal/mol
GATCGTCGATACGATC ((((((....))))))	54.7 °C	-38.5 kcal/mol
GATCGTCGGAACGATC ((((((....))))))	52.7 °C	-27.3 kcal/mol
GATCGTCGGGACGATC ((((((....))))))	61.7 °C	-41.3 kcal/mol
GATCGTCTAACGATC ((((((...))))))	55.6 °C	-38.7 kcal/mol
